Assay results reported in ChEMBL document CHEMBL3351917, “Structure-activity relationship study of 4EGI-1, small molecule eIF4E/eIF4G protein-protein interaction inhibitors” (Eur J Med Chem, 2014).
Where “and” joins values, the source holds several entries; their conditions need not be identical. Equal entries are not always repeated. Calls of active or inactive are those of the source. The rule behind the calls is not given here.

target: T1, Eukaryotic translation initiation factor 4E (Homo sapiens, UniProt P06730); assay: Inhibition of eIF4E/eIF4G interaction in human CRL2813 cells assessed as reduction of eIF4E/eIF4G complex at 30 uM after 6 hrs by Western blotting analysis relative to control; format: cell-based; conditions: not given
In short: (§1)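 CRL-2813 melanoma cells incubated 6 h with 30 µM compound or DMSO vehicle, harvested, lysed by freeze-thaw; lysate bound to m7GTP-Sepharose 1 h at 4°C, beads washed, eluted with free m7GTP; retentate resolved by SDS-PAGE and immunoblotted for eIF4E, eIF4G (monoclonal) and 4E-BP1 (polyclonal). Blots quantified; mean of three independent pull-downs, error ±S.E.M.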

T1 sequence (P06730 whole entry): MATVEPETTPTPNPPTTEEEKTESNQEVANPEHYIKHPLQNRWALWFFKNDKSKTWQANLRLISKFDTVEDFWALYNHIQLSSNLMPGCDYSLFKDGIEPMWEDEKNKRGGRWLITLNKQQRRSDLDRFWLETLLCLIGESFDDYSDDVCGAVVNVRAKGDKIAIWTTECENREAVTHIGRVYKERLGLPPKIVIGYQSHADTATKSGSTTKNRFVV

Row | inhibition | SMILES
1 | Active | Nc1ccc(C/C(=N/Nc2nc(-c3ccc(Cl)c(Cl)c3)cs2)C(=O)O)cc1[N+](=O)[O-]

target: T1, Eukaryotic translation initiation factor 4E; assay: Inhibition of eIF4E/eIF4G interaction in human CRL2813 cells assessed as increase in eIF4E/BP1 complex at 30 uM after 6 hrs by Western blotting analysis relative to control; format: cell-based; conditions: not given; in short: as §1

Row | inhibition | SMILES
2 | Active | Nc1ccc(C/C(=N/Nc2nc(-c3ccc(Cl)c(Cl)c3)cs2)C(=O)O)cc1[N+](=O)[O-]

tested on: not listed separately; assay: Retention time of the compound in 0 to 70% ACN/Water/0.1%TFA by RP-HPLC analysis; format: physicochemical; conditions: buffer

Row | Retention_time | SMILES
3 | 12.958 min | O=C(O)/C(Cc1ccccc1[N+](=O)[O-])=N\Nc1nc(-c2ccccc2)cs1
4 | 16.47 min | O=C(O)/C(Cc1ccccc1[N+](=O)[O-])=N\Nc1nc(-c2ccc(O)cc2)cs1
5 | 16.48 min | O=C(O)/C(Cc1ccccc1[N+](=O)[O-])=N/Nc1nc(-c2ccc(O)cc2)cs1
6 | 12.98 min | Nc1ccc(-c2csc(N/N=C(/Cc3ccccc3[N+](=O)[O-])C(=O)O)n2)cc1
7 | 11.06 min | Nc1ccc(-c2csc(N/N=C(\Cc3ccccc3[N+](=O)[O-])C(=O)O)n2)cc1
8 | 16.77 min | O=C(O)/C(Cc1ccccc1[N+](=O)[O-])=N\Nc1nc(-c2ccc(C(=O)O)cc2)cs1
9 | 14.54 min | O=C(O)/C(Cc1ccccc1[N+](=O)[O-])=N/Nc1nc(-c2ccc(C(=O)O)cc2)cs1
10 | 15.796 min and 16.484 min | O=C(O)/C(Cc1ccccc1[N+](=O)[O-])=N/Nc1nc(-c2ccccc2)cs1

tested on: not listed separately; assay: Retention time of the compound in 50 to 100% ACN/Water/0.1%TFA by RP-HPLC analysis; format: physicochemical; conditions: buffer
In short: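 RP-HPLC run with a 50 to 100% ACN/water/0.1% TFA gradient over 25 min; retention times and isomer ratios taken from the reaction mixture.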

Row | SMILES | Retention_time
11 | COc1ccc(C/C(=N/Nc2nc(-c3ccc(Cl)c(Cl)c3)cs2)C(=O)O)cc1[N+](=O)[O-] | 10.68 min
12 | O=C(O)/C(Cc1ccccc1[N+](=O)[O-])=N\Nc1nc(-c2ccc(N3CCOCC3)cc2)cs1 | 12.32 min
13 | O=C(O)/C(Cc1ccccc1[N+](=O)[O-])=N\Nc1nc(-c2ccc3ccccc3c2)cs1 | 5.899 min
14 | O=C(O)/C(Cc1ccccc1[N+](=O)[O-])=N/Nc1nc(-c2ccc3ccccc3c2)cs1 | 7.27 min
15 | O=C(O)/C(Cc1ccccc1[N+](=O)[O-])=N/Nc1nc(-c2ccc(N3CCOCC3)cc2)cs1 | 15.082 min
16 | O=C(O)/C(Cc1ccccc1[N+](=O)[O-])=N\Nc1nc(-c2ccc(C3CCCCC3)cc2)cs1 | 11.636 min
17 | O=C(O)/C(Cc1ccccc1[N+](=O)[O-])=N/Nc1nc(-c2ccc(C3CCCCC3)cc2)cs1 | 12.013 min
18 | O=C(O)/C(Cc1ccccc1[N+](=O)[O-])=N\Nc1nc(-c2ccc(-c3ccccc3)cc2)cs1 | 7.23 min

The next lines start with the values.

Row | Retention_time | SMILES
19 | 5.62 min | O=C(O)/C(Cc1ccc(C(=O)O)cc1)=N/Nc1nc(-c2ccc(Cl)c(Cl)c2)cs1
20 | 10.59 min | O=C(O)/C(Cc1ccc(C(F)(F)F)cc1)=N/Nc1nc(-c2ccc(Cl)c(Cl)c2)cs1
21 | 15.08 min | Nc1ccc(C/C(=N/Nc2nc(-c3ccc(Cl)c(Cl)c3)cs2)C(=O)O)cc1[N+](=O)[O-]
22 | 8.68 min | O=C(O)/C(Cc1ccccc1[N+](=O)[O-])=N/Nc1nc(-c2ccc(Cl)c(Cl)c2)cs1
23 | 8.36 min | O=C(O)/C(Cc1cccc([N+](=O)[O-])c1)=N\Nc1nc(-c2ccc(Cl)c(Cl)c2)cs1
24 | 14.28 min | O=C(O)/C(Cc1ccc(O)cc1)=N\Nc1nc(-c2ccc(Cl)c(Cl)c2)cs1
25 | 15.54 min | O=C(O)/C(Cc1ccc(F)c([N+](=O)[O-])c1)=N/Nc1nc(-c2ccc(Cl)c(Cl)c2)cs1
26 | 7.82 min | O=C(O)/C(Cc1ccc(O)c([N+](=O)[O-])c1)=N\Nc1nc(-c2ccc(Cl)c(Cl)c2)cs1
27 | 13.69 min | O=C(O)/C(Cc1ccccc1[N+](=O)[O-])=N\Nc1nc(-c2ccc(Cl)c(Cl)c2)cs1
28 | 8.01 min | O=C(O)/C(Cc1ccc([N+](=O)[O-])cc1)=N\Nc1nc(-c2ccc(Cl)c(Cl)c2)cs1
29 | 8.4 min | O=C(O)/C(Cc1ccc(F)c([N+](=O)[O-])c1)=N\Nc1nc(-c2ccc(Cl)c(Cl)c2)cs1
30 | 10.09 min | O=C(O)/C(Cc1ccc(Cl)cc1)=N\Nc1nc(-c2ccc(Cl)c(Cl)c2)cs1
31 | 7.47 min | O=C(O)/C(Cc1ccc(F)cc1)=N/Nc1nc(-c2ccc(Cl)c(Cl)c2)cs1
32 | 8.007 min | COc1ccc(C/C(=N\Nc2nc(-c3ccc(Cl)c(Cl)c3)cs2)C(=O)O)cc1[N+](=O)[O-]
33 | 8.7 min | O=C(O)/C(Cc1ccccc1)=N/Nc1nc(-c2ccc(Cl)c(Cl)c2)cs1
34 | 9.449 min | O=C(O)/C(Cc1ccc(Cl)c([N+](=O)[O-])c1)=N\Nc1nc(-c2ccc(Cl)c(Cl)c2)cs1
35 | 7.82 min | O=C(O)/C(Cc1ccc(O)c([N+](=O)[O-])c1)=N/Nc1nc(-c2ccc(Cl)c(Cl)c2)cs1
36 | 7.19 min | O=C(O)/C(Cc1cccc([N+](=O)[O-])c1)=N/Nc1nc(-c2ccc(Cl)c(Cl)c2)cs1
37 | 10.53 min | O=C(O)/C(Cc1ccc(C(F)(F)F)cc1)=N\Nc1nc(-c2ccc(Cl)c(Cl)c2)cs1
38 | 8.13 min | O=C(O)/C(Cc1ccc(C(=O)O)cc1)=N\Nc1nc(-c2ccc(Cl)c(Cl)c2)cs1
39 | 10.56 min | O=C(O)/C(Cc1ccccc1)=N\Nc1nc(-c2ccc(Cl)c(Cl)c2)cs1
40 | 9.437 min | O=C(O)/C(Cc1ccc(Cl)c([N+](=O)[O-])c1)=N/Nc1nc(-c2ccc(Cl)c(Cl)c2)cs1
41 | 8.16 min | O=C(O)/C(Cc1ccc([N+](=O)[O-])cc1)=N/Nc1nc(-c2ccc(Cl)c(Cl)c2)cs1
42 | 7.92 min | O=C(O)/C(Cc1ccc(F)cc1)=N\Nc1nc(-c2ccc(Cl)c(Cl)c2)cs1
43 | 14.28 min | O=C(O)/C(Cc1ccc(O)cc1)=N/Nc1nc(-c2ccc(Cl)c(Cl)c2)cs1

tested on: not listed separately; assay: Retention time of the compound in 30 to 100% ACN/Water/0.1%TFA by RP-HPLC analysis; format: physicochemical; conditions: buffer
In short: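 Reverse-phase HPLC, 30 to 100% ACN/water/0.1% TFA gradient in 25 min; retention times and E/Z ratios determined on the reaction mixture.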

Row | SMILES | Retention_time | Retention time
44 | [N-]=[N+]=Nc1ccc(-c2csc(N/N=C(\Cc3ccccc3[N+](=O)[O-])C(=O)O)n2)cc1 | 11.722 min | –
45 | O=C(O)/C(Cc1ccc(Br)cc1[N+](=O)[O-])=N/Nc1nc(-c2ccc(Cl)c(Cl)c2)cs1 | 15.542 min | –
46 | O=C(O)/C(Cc1ccc(C(=O)O)cc1[N+](=O)[O-])=N/Nc1nc(-c2ccc(Cl)c(Cl)c2)cs1 | 11.814 min | –
47 | O=C(O)/C(Cc1ccccc1[N+](=O)[O-])=N/Nc1nc(-c2ccc(Br)cc2)cs1 | 10 min | –
48 | O=C(O)/C(Cc1ccccc1[N+](=O)[O-])=N/Nc1nc(-c2ccc3ccccc3c2)cs1 | 11.72 min | –
49 | O=C(O)/C(Cc1ccc(C(=O)O)cc1[N+](=O)[O-])=N\Nc1nc(-c2ccc(Cl)c(Cl)c2)cs1 | – | 12.5 min
50 | O=C(O)/C(Cc1ccccc1[N+](=O)[O-])=N\Nc1nc(-c2ccc(N3CCCC3)cc2)cs1 (mixture of isomers) | 8.828 min | –
51 | [N-]=[N+]=Nc1ccc(-c2csc(N/N=C(/Cc3ccccc3[N+](=O)[O-])C(=O)O)n2)cc1 | 13.435 min | –
52 | O=C(O)/C(Cc1ccccc1[N+](=O)[O-])=N\Nc1nc(-c2ccc(Br)cc2)cs1 | 12.48 min | –

Continued, values first:

Row | Retention_time | Retention time | SMILES
53 | 15.09 min | – | Nc1ccc(C/C(=N/Nc2nc(-c3ccc(Cl)c(Cl)c3)cs2)C(=O)O)cc1[N+](=O)[O-]
54 | 5.328 min | – | Nc1ccc(C/C(=N/Nc2nc(-c3ccc(Cl)c(Cl)c3)cs2)C(=O)O)cc1
55 | 12.3 min | – | Nc1ccc(C/C(=N\Nc2nc(-c3ccc(Cl)c(Cl)c3)cs2)C(=O)O)cc1[N+](=O)[O-]

tested on: not listed separately; assay: Retention time of the compound in 0 to 100% ACN/Water/0.1%TFA by RP-HPLC analysis; format: physicochemical; conditions: buffer
In short: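 Reverse-phase HPLC, linear gradient 0 to 100% ACN/water/0.1% TFA over 25 min; isomer retention times and ratios measured in the reaction mixture.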

Row | SMILES | Retention_time
56 | O=C(O)/C(Cc1ccccc1[N+](=O)[O-])=N\Nc1nc(-c2ccccc2)cs1 | 16.98 min
57 | O=C(O)/C(Cc1ccccc1[N+](=O)[O-])=N/Nc1nc(-c2ccccc2)cs1 | 15.8 min

The next lines start with the values.

Row | Retention_time | SMILES
58 | 18.74 min | O=C(O)/C(Cc1ccc(O)cc1)=N\Nc1nc(-c2ccc(Cl)c(Cl)c2)cs1
59 | 16.63 min | O=C(O)/C(Cc1ccc(O)cc1)=N/Nc1nc(-c2ccc(Cl)c(Cl)c2)cs1

target: T1, Eukaryotic translation initiation factor 4E; assay: Binding affinity to human full length recombinant GST-tagged eIF4E expressed in Escherichia coli BL21(DE3) by intrinsic tryptophan fluorescence quenching method; conditions: not given

Row | Kd | SMILES
60 | 5.01 µM | Nc1ccc(C/C(=N/Nc2nc(-c3ccc(Cl)c(Cl)c3)cs2)C(=O)O)cc1[N+](=O)[O-]
61 | 36.6 µM | O=C(O)/C(Cc1ccccc1[N+](=O)[O-])=N\Nc1nc(-c2ccc(O)cc2)cs1
